Assay results as given in publication PMC6387680 (Leukemia & lymphoma, 2011).
Where “and” joins values, the source holds several entries; their conditions need not be identical. Equal values may be shown once.

Tests used:
lymphocyte count = details: associated with decreasing lymph node size; cited from earlier work
[1] = test system: absolute lymphocyte count (ALC); experiment: Absolute lymphocyte count after UCN-01; format: in vivo, human
Neoplastic B cells = experiment: In vivo apoptosis by annexin V-FITC flow cytometry of peripheral blood; set-up: species or system human; details: for Peak value of apoptosis (annexin V-positive cells): CLL patient; for apoptotic B cells positive for CD19 and annexin V: time point not stated
How it was run: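 Peripheral blood was stained within 12 h of collection. Erythrocytes were lysed (150 mM NH4Cl, 10 mM KHCO3, 0.1 mM EDTA; 10 min, room temperature), spun 500 × g for 15 min and washed twice in PBS/0.1% NaN3. Cells were co-stained 30 min with annexin V-FITC plus tumour-marker antibodies (CD19, CD5 for CLL). Four-colour flow, ≥5000 lymphocytes per tube. Controls were thawed lymphocytes (positive) and fresh whole blood (negative).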

[2] = test system: patients with refractory neoplasms; details: cited from earlier work
[3] = Plasma UCN-01 pharmacokinetics; format: in vivo, human
[4] = test system: patients with relapsed lymphoma or CLL; experiment: Toxicity of cycle 1 UCN-01 alone; format: in vivo, human
[5] = test system: patients with refractory solid tumors; details: 24 patients; cited from earlier work
[6] = human, plasma, iv, 45 mg/m^2/day
[7] = median, n=15, cycle 1, 72 h IV infusion at 45 mg/m^2/day
[8] = cycle 1 UCN-01 alone, n (%) of 18 patients

In the case of CC[C@H](Nc1ncnc2[nH]cnc12)c1nc2cccc(F)c2c(=O)n1-c1ccccc1 [CAL-101], the “patients with an increase in lymphocyte count” value (lymphocyte count) is given as 60%.

In the case of CN[C@@H]1C[C@H]2O[C@@](C)([C@@H]1OC)n1c3ccccc3c3c4c(c5c6ccccc6n2c5c31)C(=O)N[C@@H]4O [UCN-01, 7-hydroxystaurosporine], the “day of peak lymphocytosis” value ([1]; cycle 1) is reported as ≤ 4 days, the “increase in the absolute lymphocyte count (ALC)” value ([1]; first three of four patients with CLL, first cycle of UCN-01 alone) is reported as 2.0–2.7 fold and the “patients with lymphocytosis following UCN-01” value ([1]; in vivo) is reported as 15 of 18. The “Peak value of apoptosis (annexin V-positive cells)” value (Neoplastic B cells; day 4 of cycle 1) was 15%, the “Peak value of apoptosis (annexin V-positive cells)” value (Neoplastic B cells; day 28 of cycle 1) was 8% and the “apoptotic B cells positive for CD19 and annexin V” value (shortened to “apoptotic B cells positive”) (Neoplastic B cells; patient 10, Figure 2 (B), low level) was 2.6%. The “apoptotic B cells positive” value (Neoplastic B cells; patient 17, Figure 2 (C), low level) was 3.8%, the “apoptotic B cells positive” value (Neoplastic B cells; patient 17, Figure 2 (E), high level) was 38.9% and the “MTD / recommended phase II dose” value ([2]; 3-day infusion) was 42.5 mg/m^2/day. For the same compound, the “grade 4 hyperglycemia, patients” value ([2]; 42.5 dose level, complicated by steroids) was 1/9, the significant hematopoietic toxicity [2] was “None of the patients had significant hematopoietic toxicity” and the “dose level at which DLT (> grade 3) occurred” value ([2]; nausea/vomiting, hyperglycemia, transient hypoxia) was 53 mg/m^2/ day. For the same compound, the “difference in UCN-01 CLtot between cycle 1 (without FAMP) and cycle 2 (with FAMP)” value ([3]; five evaluable patients, paired t-test p = 0.27) was “no intra-individual difference”, the Vd ([3]; human, plasma, intravenous, 45 mg/m^2/day) was 3 to 18 L and the AUC(0-inf) [3, 6] was 7260 µg·h/mL. The Cmax [3, 6] was 16700 ng/mL, the VλZ [3, 7] was 7.4 L and the “t1/2 (terminal)” value [3, 7] was 15.02 days. For the same compound, the “grade 4 hyperuricemia, patients” value ([4]; among the three patients with tumor lysis syndrome) was “three”, the “Single episodes of grade 2 toxicities” value ([4]; cycle 1 UCN-01 alone) was “an elevated bicarbonate level, circulation cardiac-other, constipation, an elevated CPK, depression, dyspepsia, pruritus, and taste disturbance” and the “grade 3 toxicities that occurred one time during cycle 1” value ([4]; cycle 1 UCN-01 alone) was “isolated elevated SGPT and one episode of febrile neutropenia”. For the same compound, the “Amylase, grade 2 or 3 toxicity” value [4, 8] was 2(11%), the “Creatinine, grade 2 or 3 toxicity” value [4, 8] was 4(22%) and the “Headache, grade 2 or 3 toxicity” value [4, 8] was 8(44%). The “Hemoglobin, grade 2 or 3 toxicity” value [4, 8] was 6(33%), the “Hyperglycemia, grade 2 or 3 toxicity” value [4, 8] was 12(67%) and the “Hypermagnesemia, grade 2 or 3 toxicity” value [4, 8] was 3(16%). For the same compound, the “Hypoalbuminemia, grade 2 or 3 toxicity” value [4, 8] was 2(11%), the “Hypocalcemia, grade 2 or 3 toxicity” value [4, 8] was 6(33%) and the “Hyponatremia, grade 2 or 3 toxicity” value [4, 8] was 2(11%). The “Hypoxia, grade 2 or 3 toxicity” value [4, 8] was 6(33%), the “Inf w/o neut (infection without neutropenia), grade 2 or 3 toxicity” value [4, 8] was 2(11%) and the “Leukopenia, grade 2 or 3 toxicity” value [4, 8] was 3(16%). For the same compound, the “Lymphopenia, grade 2 or 3 toxicity” value [4, 8] was 5(27%), the “Myalgia, grade 2 or 3 toxicity” value [4, 8] was 2(11%) and the “Nausea, grade 2 or 3 toxicity” value [4, 8] was 8(44%). For the same compound, the “Neutropenia, grade 2 or 3 toxicity” value [4, 8] was 4(22%), the “Rash/desquamation, grade 2 or 3 toxicity” value [4, 8] was 2(11%) and the “SGOT (AST), grade 2 or 3 toxicity” value [4, 8] was 3(16%). For the same compound, the “Stomatitis, grade 2 or 3 toxicity” value [4, 8] was 3(16%), the “Sup/vnt arrh (supraventricular arrhythmia), grade 2 or 3 toxicity” value [4, 8] was 2(11%) and the “Trans prbcs (transfused packed red blood cells), grade 2 or 3 toxicity” value [4, 8] was 3(16%). For the same compound, the “Tumor lysis, grade 2 or 3 toxicity” value [4, 8] was 3(16%), the “Vomiting, grade 2 or 3 toxicity” value [4, 8] was 4(22%) and the “tumor lysis syndrome (grade 3, CTCAE v2), patients” value ([4]; in vivo) was “Three”. For the same compound, the “Hypocalcemia (grade 2), patients” value ([4]; six patients) was 33%, the creatinine peak ([4]; tumor lysis patients with renal dysfunction) was 2.1 mg/dL and the “serum blood urea nitrogen [BUN] peak” value ([4]; two tumor lysis patients with renal dysfunction) was 66 mg/dL and 40 mg/dL. The objective responses [5] was “no objective responses” and the toxicities noted [5] was “grade 1–2 nausea, vomiting, hyperglycemia, and hypotension”.
